How the values were obtained:
[1] = Laboratory safety in RSV-infected infants; format: in vivo, human
Method in brief: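 Clinical laboratory tests were run in RSV-infected infants (>1 to ≤24 months) given oral drug or placebo once daily for 7 days. Abnormalities were graded with the DMID Pediatric Toxicity Tables (November 2007 version). Patients were followed for 28 days after randomisation.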

RSV-A and RSV-B strains = conditions: panel of laboratory-derived and clinically isolated RSV-A and RSV-B strains, in vitro; cited from earlier work

CS(=O)(=O)CCCn1c(Cn2c(=O)n(CC(F)(F)F)c3ccncc32)cc2cc(Cl)ccc21 [JNJ-53718678]
Chloride: Below (treatment-emergent nongraded abnormality) ([1]; Low (cohorts 1a,2a,3a), n=12): 0 no. (%)
Eosinophils: Above (treatment-emergent nongraded abnormality) ([1]; Low (cohorts 1a,2a,3a), n=12): 4 (33) no. (%)
Eosinophils: Below (treatment-emergent nongraded abnormality) ([1]; Low (cohorts 1a,2a,3a), n=12): 0 no. (%)
Erythrocytes: Above (treatment-emergent nongraded abnormality) ([1]; Low (cohorts 1a,2a,3a), n=12): 1 (8) no. (%)
Erythrocytes: Below (treatment-emergent nongraded abnormality) ([1]; Low (cohorts 1a,2a,3a), n=12): 0 no. (%)
Hemoglobin Grade 1 (treatment-emergent worst toxicity grade) ([1]; Low (cohorts 1a,2a,3a), n=12): 1 (8) no. (%)
Hemoglobin Grade 2 (treatment-emergent worst toxicity grade) ([1]; Low (cohorts 1a,2a,3a), n=12): 0 no. (%)
Hyperkalemia Grade 1 (treatment-emergent worst toxicity grade) ([1]; Low (cohorts 1a,2a,3a), n=12): 4 (33) no. (%)
Hyperkalemia Grade 2 (treatment-emergent worst toxicity grade) ([1]; Low (cohorts 1a,2a,3a), n=12): 0 no. (%)
Hypoglycemia Grade 1 (treatment-emergent worst toxicity grade) ([1]; Low (cohorts 1a,2a,3a), n=12): 0 no. (%)
Hyponatremia Grade 2 (treatment-emergent worst toxicity grade) ([1]; Low (cohorts 1a,2a,3a), n=12): 1 (8) no. (%)
Leukocytes: Above (treatment-emergent nongraded abnormality) ([1]; Low (cohorts 1a,2a,3a), n=12): 1 (8) no. (%)
Lymphocytes: Above (treatment-emergent nongraded abnormality) ([1]; Low (cohorts 1a,2a,3a), n=12): 2 (17) no. (%)
Lymphocytes: Below (treatment-emergent nongraded abnormality) ([1]; Low (cohorts 1a,2a,3a), n=12): 0 no. (%)
Eosinophils/leukocytes: Above (treatment-emergent nongraded abnormality) ([1]; Mid (cohorts 1b,2b,3b), n=9): 3 (33) no. (%)
Eosinophils/leukocytes: Below (treatment-emergent nongraded abnormality) ([1]; Mid (cohorts 1b,2b,3b), n=9): 0 no. (%)
Lymphocytes/leukocytes: Above (treatment-emergent nongraded abnormality) ([1]; Mid (cohorts 1b,2b,3b), n=9): 3 (33) no. (%)
Lymphocytes/leukocytes: Below (treatment-emergent nongraded abnormality) ([1]; Mid (cohorts 1b,2b,3b), n=9): 1 (11) no. (%)
Monocytes/leukocytes: Above (treatment-emergent nongraded abnormality) ([1]; Mid (cohorts 1b,2b,3b), n=9): 3 (33) no. (%)
Monocytes/leukocytes: Below (treatment-emergent nongraded abnormality) ([1]; Mid (cohorts 1b,2b,3b), n=9): 1 (11) no. (%)
Neutrophils/leukocytes: Above (treatment-emergent nongraded abnormality) ([1]; Mid (cohorts 1b,2b,3b), n=9): 1 (11) no. (%)
Neutrophils/leukocytes: Below (treatment-emergent nongraded abnormality) ([1]; Mid (cohorts 1b,2b,3b), n=9): 3 (33) no. (%)
Eosinophils: Above (treatment-emergent nongraded abnormality) ([1]; Mid (cohorts 1b,2b,3b), n=11): 2 (18) no. (%)
Eosinophils: Below (treatment-emergent nongraded abnormality) ([1]; Mid (cohorts 1b,2b,3b), n=11): 0 no. (%)
Lymphocytes: Above (treatment-emergent nongraded abnormality) ([1]; Mid (cohorts 1b,2b,3b), n=11): 2 (18) no. (%)
Lymphocytes: Below (treatment-emergent nongraded abnormality) ([1]; Mid (cohorts 1b,2b,3b), n=11): 0 no. (%)
Alkaline phosphatase: Above (treatment-emergent nongraded abnormality) ([1]; Mid (cohorts 1b,2b,3b), n=12): 1 (8) no. (%)
Alkaline phosphatase: Below (treatment-emergent nongraded abnormality) ([1]; Mid (cohorts 1b,2b,3b), n=12): 2 (17) no. (%)
Bicarbonate: Above (treatment-emergent nongraded abnormality) ([1]; Mid (cohorts 1b,2b,3b), n=12): 2 (17) no. (%)
Bicarbonate: Below (treatment-emergent nongraded abnormality) ([1]; Mid (cohorts 1b,2b,3b), n=12): 2 (17) no. (%)
Chloride: Above (treatment-emergent nongraded abnormality) ([1]; Mid (cohorts 1b,2b,3b), n=12): 2 (17) no. (%)
Chloride: Below (treatment-emergent nongraded abnormality) ([1]; Mid (cohorts 1b,2b,3b), n=12): 1 (8) no. (%)
Erythrocytes: Above (treatment-emergent nongraded abnormality) ([1]; Mid (cohorts 1b,2b,3b), n=12): 1 (8) no. (%)
Erythrocytes: Below (treatment-emergent nongraded abnormality) ([1]; Mid (cohorts 1b,2b,3b), n=12): 2 (17) no. (%)
Hemoglobin Grade 1 (treatment-emergent worst toxicity grade) ([1]; Mid (cohorts 1b,2b,3b), n=12): 1 (8) no. (%)
Hemoglobin Grade 2 (treatment-emergent worst toxicity grade) ([1]; Mid (cohorts 1b,2b,3b), n=12): 1 (8) no. (%)
Hyperkalemia Grade 1 (treatment-emergent worst toxicity grade) ([1]; Mid (cohorts 1b,2b,3b), n=12): 3 (25) no. (%)
Hyperkalemia Grade 2 (treatment-emergent worst toxicity grade) ([1]; Mid (cohorts 1b,2b,3b), n=12): 1 (8.3) no. (%)
Hypoglycemia Grade 1 (treatment-emergent worst toxicity grade) ([1]; Mid (cohorts 1b,2b,3b), n=12): 0 no. (%)
Hyponatremia Grade 2 (treatment-emergent worst toxicity grade) ([1]; Mid (cohorts 1b,2b,3b), n=12): 0 no. (%)
Leukocytes: Above (treatment-emergent nongraded abnormality) ([1]; Mid (cohorts 1b,2b,3b), n=12): 2 (17) no. (%)
Urea: Above (treatment-emergent nongraded abnormality) ([1]; Mid (cohorts 1b,2b,3b), n=12): 0 no. (%)
Urea: Below (treatment-emergent nongraded abnormality) ([1]; Mid (cohorts 1b,2b,3b), n=12): 4 (33) no. (%)
Urea: Above (treatment-emergent nongraded abnormality) ([1]; Mid-high (cohort 1c), n=3): 0 no. (%)
Urea: Below (treatment-emergent nongraded abnormality) ([1]; Mid-high (cohort 1c), n=3): 0 no. (%)
Alkaline phosphatase: Above (treatment-emergent nongraded abnormality) ([1]; Mid-high (cohort 1c), n=4): 0 no. (%)
Alkaline phosphatase: Below (treatment-emergent nongraded abnormality) ([1]; Mid-high (cohort 1c), n=4): 1 (25) no. (%)
Bicarbonate: Above (treatment-emergent nongraded abnormality) ([1]; Mid-high (cohort 1c), n=4): 0 no. (%)
Bicarbonate: Below (treatment-emergent nongraded abnormality) ([1]; Mid-high (cohort 1c), n=4): 1 (25) no. (%)
Chloride: Above (treatment-emergent nongraded abnormality) ([1]; Mid-high (cohort 1c), n=4): 2 (50) no. (%)
Chloride: Below (treatment-emergent nongraded abnormality) ([1]; Mid-high (cohort 1c), n=4): 0 no. (%)
Eosinophils/leukocytes: Above (treatment-emergent nongraded abnormality) ([1]; Mid-high (cohort 1c), n=4): 1 (25) no. (%)
Eosinophils/leukocytes: Below (treatment-emergent nongraded abnormality) ([1]; Mid-high (cohort 1c), n=4): 1 (25) no. (%)
Eosinophils: Above (treatment-emergent nongraded abnormality) ([1]; Mid-high (cohort 1c), n=4): 1 (25) no. (%)
Eosinophils: Below (treatment-emergent nongraded abnormality) ([1]; Mid-high (cohort 1c), n=4): 0 no. (%)
Erythrocytes: Above (treatment-emergent nongraded abnormality) ([1]; Mid-high (cohort 1c), n=4): 2 (50) no. (%)
Erythrocytes: Below (treatment-emergent nongraded abnormality) ([1]; Mid-high (cohort 1c), n=4): 0 no. (%)
Hemoglobin Grade 1 (treatment-emergent worst toxicity grade) ([1]; Mid-high (cohort 1c), n=4): 0 no. (%)
Hemoglobin Grade 2 (treatment-emergent worst toxicity grade) ([1]; Mid-high (cohort 1c), n=4): 0 no. (%)
Hyperkalemia Grade 1 (treatment-emergent worst toxicity grade) ([1]; Mid-high (cohort 1c), n=4): 2 (50) no. (%)
Hyperkalemia Grade 2 (treatment-emergent worst toxicity grade) ([1]; Mid-high (cohort 1c), n=4): 0 no. (%)
Hypoglycemia Grade 1 (treatment-emergent worst toxicity grade) ([1]; Mid-high (cohort 1c), n=4): 0 no. (%)
Hyponatremia Grade 2 (treatment-emergent worst toxicity grade) ([1]; Mid-high (cohort 1c), n=4): 1 (25) no. (%)
Leukocytes: Above (treatment-emergent nongraded abnormality) ([1]; Mid-high (cohort 1c), n=4): 0 no. (%)
Lymphocytes/leukocytes: Above (treatment-emergent nongraded abnormality) ([1]; Mid-high (cohort 1c), n=4): 0 no. (%)
Lymphocytes/leukocytes: Below (treatment-emergent nongraded abnormality) ([1]; Mid-high (cohort 1c), n=4): 0 no. (%)
Lymphocytes: Above (treatment-emergent nongraded abnormality) ([1]; Mid-high (cohort 1c), n=4): 1 (25) no. (%)
Lymphocytes: Below (treatment-emergent nongraded abnormality) ([1]; Mid-high (cohort 1c), n=4): 0 no. (%)
Monocytes/leukocytes: Above (treatment-emergent nongraded abnormality) ([1]; Mid-high (cohort 1c), n=4): 0 no. (%)
Monocytes/leukocytes: Below (treatment-emergent nongraded abnormality) ([1]; Mid-high (cohort 1c), n=4): 0 no. (%)
Neutrophils/leukocytes: Above (treatment-emergent nongraded abnormality) ([1]; Mid-high (cohort 1c), n=4): 0 no. (%)
Neutrophils/leukocytes: Below (treatment-emergent nongraded abnormality) ([1]; Mid-high (cohort 1c), n=4): 0 no. (%)
50% effective concentration (RSV-A and RSV-B strains): 0.09 to 9.50 ng/mL
